MrgX1 agonist: activates human MrgX1 receptor signaling; MrgX1-HEK293 cells, Fluo-4 calcium fluorescence, agonist mode; stronger effect = higher value; B-score at 10 µM; AID 588627; actives 0.44% (n = 310,000);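 active means calcium response B-score plate-corrected fluorescence ratio at least 3 library SD, with starting fluorescence B-score inside 5 SD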
Target sequence (Q96LB2 whole entry, looked up): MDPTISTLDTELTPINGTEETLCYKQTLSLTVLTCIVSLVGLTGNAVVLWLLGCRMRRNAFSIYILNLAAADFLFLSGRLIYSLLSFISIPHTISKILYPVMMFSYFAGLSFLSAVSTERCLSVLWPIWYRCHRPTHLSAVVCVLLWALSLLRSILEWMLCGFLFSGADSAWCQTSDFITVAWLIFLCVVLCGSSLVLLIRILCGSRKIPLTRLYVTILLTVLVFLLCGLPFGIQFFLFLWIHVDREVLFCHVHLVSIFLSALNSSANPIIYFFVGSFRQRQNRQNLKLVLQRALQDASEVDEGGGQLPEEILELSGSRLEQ
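Test system: HEK293 cells stably expressing human MrgX1 receptor; amount: 15,000 cells per well; doses: compound delivered in addition one of three; times: overnight plating before 1 h dye loading; detection: Fluo-4 NW calcium-flux fluorescence, kinetic read; read-out basis: B-scored fluorescence response ratio; controls: positive and negative controls per plate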
RGS4 pot: RGS4 potentiation or activation | HEK293 M3R/inducible RGS4, carbachol calcium flux Fluo4; stronger effect = lower value | B-score at 10 µM | actives 0.92% (n = 310,000) | AID 463111;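 active means B-score of the integrated calcium signal more than 4 SD below the library mean, with starting fluorescence not abnormally high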;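 further: negative B-score means reduced calcium response which marks RGS4 activation or potentiation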
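test system = M3R-expressing HEK293 line, RGS4 induced by doxycycline | probe or stimulus = carbachol at ECmax as muscarinic agonist stimulus | timing = dye loading 30 min 37 °C, buffer rest 30 min RT | signal = calcium dye Fluo4 fluorescence | evaluation = B score from integrated fluorescence ratio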
RGS4 block: inhibitors of human RGS4; P49798; HEK293 M3R/RGS4 inducible, Fluo-4 calcium flux; stronger effect = higher value; triggered by carbachol at its EC20; B-score at 10 µM; actives 0.45% (n = 310,000); AID 463165;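 active means B-score, a plate-corrected calcium signal, over three deviations above library mean, with baseline fluorescence within five deviations of library mean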;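 further: RGS4 expression induced by doxycycline in cells with stable M3 receptor; B-score is computed from the integrated fluorescence ratio over baseline after carbachol; higher B-score means a larger calcium signal and so more RGS4 inhibition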
Target sequence (P49798 whole entry, looked up): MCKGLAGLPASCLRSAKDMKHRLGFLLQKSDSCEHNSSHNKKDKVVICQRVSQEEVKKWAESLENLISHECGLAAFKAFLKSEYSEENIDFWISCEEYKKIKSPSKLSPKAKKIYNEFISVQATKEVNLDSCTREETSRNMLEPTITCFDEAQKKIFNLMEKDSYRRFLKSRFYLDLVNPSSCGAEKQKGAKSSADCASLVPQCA
MrgX1 allo act: human MrgX1 positive allosteric modulation, primary screen | B-score at 10 µM | actives 0.63% (n = 310,000) | AID 588675 | MrgX1-HEK293, Fluo-4 calcium flux, FDSS; stronger effect = higher value | Q96LB2;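 active means plate-corrected calcium response at least 3 library SD above typical, normal starting fluorescence, not activating the receptor alone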;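 further: compound read alongside a low EC10 to EC30 dose of BAM8-22 agonist; peak minus trough fluorescence over baseline measured at the second addition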
MrgX1 antagonist: antagonists of human MrgX1 receptor. MRGX1-HEK293 calcium flux, Fluo-4, BAM8-22 antagonism; stronger effect = lower value. actives 1.3% (n = 310,000). B-score at 10 µM. AID 588676;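 active means calcium-response B-score plate-corrected more than 3 library SD below zero, starting fluorescence within 5 deviations, no agonist response on first addition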;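 further: peak minus trough fluorescence over baseline after final BAM8-22 challenge near maximal dose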
MrgX1 antag conf: human MrgX1 receptor antagonism, re-confirmation screen | actives 19% (n = 2,300) | shares compounds with MrgX1 antagonist | remaining BAM8-22 calcium response % of control (stronger effect = lower value), % at 10 µM | MrgX1-HEK293, BAM8-22 calcium flux, Fluo-4; stronger effect = lower value;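 active means remaining agonist calcium response no higher than 100% minus 3 SD of agonist-only control wells, with starting fluorescence near control levels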;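 further: agonist BAM8-22 given at a near maximal EC90 to ECmax level; peak minus minimum fluorescence divided by baseline after agonist addition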
HEK293 Ca flux: MrgX1 antagonist counter-screen hit in parental HEK293 cells; shares compounds with MrgX1 antagonist; Fluo-4 calcium fluorescence, FDSS; fluorescence ratio F(max-min)/F0 at 10 µM; actives 2% (n = 4,000); AID 624111;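 active means duplicate-averaged calcium fluorescence ratio at least three times the standard deviation of buffer wells, a nonspecific response in parental cells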
HEK293 Ca counter: MrgX1 allosteric activator counter-screen hit in parental HEK293 cells | fluorescence ratio F(max-min)/F0 at 10 µM | shares compounds with MrgX1 antagonist | actives 0.4% (n = 4,000) | parental HEK293 calcium flux, Fluo-4 fluorescence ratio; stronger effect = higher value;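 active means calcium fluorescence ratio, averaged over duplicates, at least 3 SD of the buffer-well ratio, meaning a nonspecific response in receptor-free cells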;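 further: untransfected parental HEK293 lacking MrgX1 used as counterscreen for MrgX1 allosteric activators; fluorescence change taken during the second addition on a kinetic imager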
HEK293 Ca cntr2: counter-screen for MrgX1 activators: effect in parental HEK293 cells. shares compounds with MrgX1 antagonist. Fluo-4 calcium fluorescence (FDSS); stronger effect = higher value. fluorescence ratio F(max-min)/F0 at 10 µM. actives 8.7% (n = 4,000);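 active means calcium fluorescence ratio at least three times the spread of buffer wells, meaning a non-specific response in parental cells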
Numbers stand for hits; - = inactive; . = no result shown. Sampled rows, rich in hits. Any-hit rate of the full collection: about 3.5%.

SMILES | MrgX1 agonist | RGS4 pot | RGS4 block | MrgX1 allo act | MrgX1 antagonist | MrgX1 antag conf | HEK293 Ca flux | HEK293 Ca counter | HEK293 Ca cntr2
Oc1ccc(Br)cc1C1Nc2ccccc2S1 (configuration not stated) | - | - | - | - | - | . | . | . | .
Cc1nc2c3ccccc3n(Cc3ccccc3F)c2s1 | - | - | - | - | - | . | . | . | .
COc1ccc(C2=C(Nc3ccc(F)cc3)c3ccccc3C2=O)cc1 | - | - | - | - | - | . | . | . | .
O=C(c1ccc(Cn2c(=S)[nH]c3ccccc3c2=O)cc1)N1CCN(c2ccccn2)CC1 | - | - | - | - | -8 | 84% | - | - | -
CN(C)S(=O)(=O)c1cccc(NC(=O)Cn2cc(C(F)(F)F)cc(Cl)c2=O)c1 | - | - | - | - | - | . | . | . | .
COc1ccc(NS(=O)(=O)c2cccc(C(=O)NCc3ccco3)c2)cc1 | - | - | - | - | -6.54 | - | - | - | 55.4
Cc1ccc(O)c(NC(=S)NC(=O)Cc2ccc(Cl)cc2)c1 | - | -7.5 | - | - | -24 | 27% | - | - | -
N#Cc1ccc(OCC(O)CN2CCN(c3ncc(C(F)(F)F)cc3Cl)CC2)cc1 (configuration not stated) | - | - | - | - | - | . | . | . | .
Cc1cccc2cc3cccc(C)c3nc12 | - | - | - | - | - | . | . | . | .
CN(C)S(=O)(=O)N(CC(=O)Nc1ccc(F)c(F)c1)c1ccccc1 | - | - | - | - | -6.09 | - | - | - | -
CC(C)(C)c1ccc(Oc2ccc(NC(=O)C3CC=CCC3C(=O)O)cc2)cc1 (configuration not stated) | - | - | - | - | -9 | - | - | - | -
Cc1cc(C(=O)O)ccc1N=Cc1c(O)ccc2ccccc12 | - | - | - | - | - | . | . | . | .
COc1ccc(NC(=O)CSc2nnc(CN3CCOCC3)n2C)cc1Cl | - | - | - | - | -7.05 | - | - | - | -
CCc1ccccc1NC(=O)CSc1nnc(-c2ccco2)n1N | - | - | - | - | -6.68 | - | - | - | -
CCCCNc1nc(Nc2ccc(C)c(Cl)c2)c2cnn(C)c2n1 | - | - | - | - | - | . | . | . | .
COc1ccc(N2CC(O)=C(c3nc(-c4ccc(F)cc4)cs3)C2=N)cc1OC | - | - | - | - | -6.75 | - | - | - | -
COC(=O)c1cccnc1NC(=S)NC1CCCCC1 | - | - | - | - | -4.8 | - | - | - | -
COC(=O)c1c(C)nc2ccccc2c1C(=O)O | - | - | - | - | - | . | . | . | .
COC(=O)c1[nH]c2ccc(C)cc2c1NS(=O)(=O)c1ccc(F)c(C)c1 | - | - | - | - | -6.8 | - | - | - | -
CC(C(=O)N1CCOCCOCCOCCOCCOCC1)N1C(=O)c2ccccc2C1=O (configuration not stated) | - | - | - | - | - | . | . | . | .
O=C(NCSC1=NCCS1)c1ccccc1 | - | - | - | - | -5.33 | - | - | - | -
COc1ccc(S(=O)(=O)N2CCN(C(=O)c3ccc([N+](=O)[O-])o3)CC2)cc1 | - | - | - | - | - | . | . | . | .
Cn1cccc1-c1nc2ccccc2n1Cc1ccccc1 | - | - | - | - | -4.93 | - | - | - | -
COc1c2c(nc3ccccc13)OC(C(C)(O)COC(C)=O)C2 (configuration not stated) | - | - | - | - | -6.5 | - | - | - | -
COc1cccc(CN(C)C(=S)Nc2cccc(C)c2)c1 | - | - | - | - | -4.9 | - | - | - | -
SMILES | MrgX1 agonist | RGS4 pot | RGS4 block | MrgX1 allo act | MrgX1 antagonist | MrgX1 antag conf | HEK293 Ca flux | HEK293 Ca counter | HEK293 Ca cntr2
O=C(CCc1nnc(C2CCCCC2)o1)N1CCN(C2CCCCC2)CC1 | - | - | - | - | - | . | . | . | .
Cc1nc(N2CCN(Cc3ccccc3)CC2)nc2c1C(=O)CC(C)C2 (configuration not stated) | - | - | - | - | - | . | . | . | .
COc1ccc(C(=O)N(c2ccc(OC)cc2)S(=O)(=O)c2cccs2)cc1 | - | - | - | - | -4.93 | - | - | - | -
O=C(Nc1ccc(-c2n[nH]c(=S)o2)cc1)c1ccccc1Cl | - | - | - | - | - | . | . | . | .
CNc1cc(CS(=O)c2ccccc2)nc(-c2ccccc2)n1 (configuration not stated) | - | - | - | - | - | . | . | . | .
CCOC(=O)N1CCN(c2c(N3CCN(c4ccccc4F)CC3)c(=O)c2=O)CC1 | - | - | - | - | - | . | . | . | .
Cn1c(CNc2ccccc2)nc2ccccc21 | - | - | - | - | -6.9 | 85% | - | - | -
Cc1ccc(Nc2c(-c3ccc(C)o3)nc3ncccn23)cc1 | - | - | - | - | - | . | . | . | .
O=C(COc1ccccc1)Nc1nnc(-c2ccccc2Cl)o1 | - | - | - | - | -7.89 | - | - | - | -
CCOc1ccccc1N(CC(=O)N1CCC(C)CC1)S(=O)(=O)c1ccc(C)cc1 | - | - | - | - | - | . | . | . | .
CCCOc1ncnc2c1[nH]c1ccccc12 | - | - | - | - | - | . | . | . | .
Cc1cc(NCC(c2ccccc2)c2ccccc2)n2ncnc2n1 | - | - | - | - | - | . | . | . | .
CCOC(=O)CN1C(=O)N[C@@H](c2cccc(C(F)(F)F)c2)[C@@H](C(=O)OC)[C@H]1C | - | - | - | - | -6.1 | - | - | - | -
CCOC(=O)c1ccc2c(c1)N(CC(=O)N1CCCC1)C(=O)C(C)(C)O2 | - | - | - | - | - | . | . | . | .
COc1ccc(CNc2nc3nc(C)c(Cl)c(=O)n3[nH]2)cc1OC | - | - | - | - | -5.87 | - | - | - | -

From PubChem
